Source: ChEMBL document CHEMBL4342456, “Preventing Morphine-Seeking Behavior through the Re-Engineering of Vincamine's Biological Activity” (J Med Chem, 2020)

Assays:
Type in all cases: cell-based
[1] = molecular target: T1, Prolactin-releasing peptide receptor (Homo sapiens, UniProt P49683); test: Antagonist activity at human Gq-coupled PRLHR expressed in CHOK1 cells assessed as inhibition in prolactin releasing peptide (1 to 31)-induced beta-arrestin 2 recruitment incubated for 30 mins followed by prolactin releasing peptide (1 to 31) addition and measured after 90 or 180 mins by pathhunter beta-arrestin assay
T1 sequence (P49683 whole entry): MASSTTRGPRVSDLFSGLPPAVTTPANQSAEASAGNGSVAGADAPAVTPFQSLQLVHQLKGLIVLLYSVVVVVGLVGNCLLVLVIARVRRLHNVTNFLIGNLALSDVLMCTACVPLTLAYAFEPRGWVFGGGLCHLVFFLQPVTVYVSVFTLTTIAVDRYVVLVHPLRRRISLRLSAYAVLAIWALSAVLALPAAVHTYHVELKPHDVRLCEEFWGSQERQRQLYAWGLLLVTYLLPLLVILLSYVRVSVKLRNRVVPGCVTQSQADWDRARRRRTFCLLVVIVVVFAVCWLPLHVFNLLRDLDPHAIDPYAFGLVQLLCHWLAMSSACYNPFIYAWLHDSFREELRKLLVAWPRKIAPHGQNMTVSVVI
In short: (§1)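 PathHunter beta-arrestin recruitment, antagonist mode, run at DiscoverX. Cells seeded and held at 37 °C, then preincubated with test sample for 30 min at 37 °C or room temperature (1% vehicle). Agonist then added at EC80 for 90 or 180 min. […] IC50 comes from concentration–response runs in the same format.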

[2] = molecular target: C-C chemokine receptor type 8 (Homo sapiens, UniProt P51685); test: Antagonist activity at human CCR8 expressed in CHOK1 cells assessed as reduction in CCL1-induced beta-arrestin 2 recruitment incubated for 30 mins followed by CCL1 addition and measured after 90 or 180 mins by pathhunter beta-arrestin assay; in short: as §1
Neuropeptide S receptor = molecular target: T2, Neuropeptide S receptor (Homo sapiens, UniProt Q6W5P4); test: Antagonist activity at human Gq-coupled NPSR1b expressed in human U2OS cells assessed as inhibition in neuropeptide S-induced beta-arrestin 2 recruitment incubated for 30 mins followed by neuropeptide S addition and measured after 90 or 180 mins by pathhunter beta-arrestin assay; in short: as §1
T2 sequence (Q6W5P4 whole entry): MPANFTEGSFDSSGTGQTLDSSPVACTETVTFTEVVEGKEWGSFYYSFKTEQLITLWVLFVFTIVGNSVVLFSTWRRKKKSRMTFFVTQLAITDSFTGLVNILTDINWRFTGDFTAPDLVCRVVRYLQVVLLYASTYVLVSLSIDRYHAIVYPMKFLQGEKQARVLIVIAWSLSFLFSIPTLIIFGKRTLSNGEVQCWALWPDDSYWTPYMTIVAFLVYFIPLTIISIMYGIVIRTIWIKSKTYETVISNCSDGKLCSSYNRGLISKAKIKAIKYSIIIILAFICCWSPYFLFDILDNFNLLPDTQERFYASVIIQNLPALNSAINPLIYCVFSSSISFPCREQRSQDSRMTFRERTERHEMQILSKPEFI

Sequence of C-C chemokine receptor type 8 (P51685 whole entry): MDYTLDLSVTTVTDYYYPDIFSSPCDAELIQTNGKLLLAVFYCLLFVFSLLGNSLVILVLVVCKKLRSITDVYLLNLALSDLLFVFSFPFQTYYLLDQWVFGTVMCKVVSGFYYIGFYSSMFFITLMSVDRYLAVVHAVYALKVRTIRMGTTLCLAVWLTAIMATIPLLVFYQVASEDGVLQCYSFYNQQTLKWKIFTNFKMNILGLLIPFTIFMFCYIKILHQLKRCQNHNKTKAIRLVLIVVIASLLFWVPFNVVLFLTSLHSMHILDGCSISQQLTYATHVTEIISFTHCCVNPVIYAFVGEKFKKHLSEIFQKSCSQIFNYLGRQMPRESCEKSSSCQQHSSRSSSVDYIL

## CC[C@]12C=C(C(=O)OC)n3c(c(CCNC(=O)c4ccc(Br)cc4)c4ccccc43)[C@H]1N(C#N)CCC2
[1]
  IC50: 2.43 µM
[2]
  IC50: 5.2 µM
Neuropeptide S receptor
  IC50: 5.77 µM
